We go through one molecule from the M2OR odorant receptor database.

Common to all, as to details: stereoisomer not certain
One assay deals with T1, OR10H3 (Homo sapiens) (UniProt O60404).
T1 sequence (whole entry): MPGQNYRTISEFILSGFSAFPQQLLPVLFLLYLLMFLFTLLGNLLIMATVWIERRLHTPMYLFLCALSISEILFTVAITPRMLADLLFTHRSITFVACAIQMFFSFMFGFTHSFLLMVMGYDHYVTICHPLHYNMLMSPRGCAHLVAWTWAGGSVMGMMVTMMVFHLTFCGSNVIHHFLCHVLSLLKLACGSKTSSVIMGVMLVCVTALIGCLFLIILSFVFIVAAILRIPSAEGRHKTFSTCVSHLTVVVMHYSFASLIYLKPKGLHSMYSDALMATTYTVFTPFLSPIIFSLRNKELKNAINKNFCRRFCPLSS
The gist of the method:
(§1)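 Each entry records the cell line, G-protein, co-transfected protein and tags used. Methods varied with the source, often transient luciferase assays in mammalian cell lines. A receptor–molecule pair is called responsive (active) if the original authors judged its signal statistically different from baseline and non-responsive (inactive) otherwise.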

The next assay addresses T2, OR10H4 (Homo sapiens) (UniProt Q8NGA5).
T2 sequence (whole entry): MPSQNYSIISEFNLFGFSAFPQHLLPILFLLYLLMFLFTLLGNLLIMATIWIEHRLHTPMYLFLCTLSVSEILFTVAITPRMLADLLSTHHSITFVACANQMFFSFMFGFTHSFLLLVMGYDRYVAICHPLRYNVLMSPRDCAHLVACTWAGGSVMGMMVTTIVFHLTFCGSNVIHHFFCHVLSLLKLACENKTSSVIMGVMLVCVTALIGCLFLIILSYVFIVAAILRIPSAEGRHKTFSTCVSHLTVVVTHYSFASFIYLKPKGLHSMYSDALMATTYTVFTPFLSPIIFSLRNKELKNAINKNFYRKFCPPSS
The gist of the method: as §1

A further assay has as its target T3, OR10H5 (Homo sapiens) (UniProt Q8NGA6).
T3 sequence (whole entry): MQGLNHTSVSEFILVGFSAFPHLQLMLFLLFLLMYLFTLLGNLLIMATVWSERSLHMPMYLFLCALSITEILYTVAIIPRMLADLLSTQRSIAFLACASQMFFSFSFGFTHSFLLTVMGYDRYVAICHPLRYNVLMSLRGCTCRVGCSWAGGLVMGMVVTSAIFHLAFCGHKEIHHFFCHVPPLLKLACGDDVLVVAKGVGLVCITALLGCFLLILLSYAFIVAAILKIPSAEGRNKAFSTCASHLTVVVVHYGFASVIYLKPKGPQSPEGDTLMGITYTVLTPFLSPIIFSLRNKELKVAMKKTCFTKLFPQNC
The procedure, abridged: as §1

A further assay concerns the target T4, OR10J1 (Homo sapiens) (UniProt P30954).
T4 sequence (whole entry): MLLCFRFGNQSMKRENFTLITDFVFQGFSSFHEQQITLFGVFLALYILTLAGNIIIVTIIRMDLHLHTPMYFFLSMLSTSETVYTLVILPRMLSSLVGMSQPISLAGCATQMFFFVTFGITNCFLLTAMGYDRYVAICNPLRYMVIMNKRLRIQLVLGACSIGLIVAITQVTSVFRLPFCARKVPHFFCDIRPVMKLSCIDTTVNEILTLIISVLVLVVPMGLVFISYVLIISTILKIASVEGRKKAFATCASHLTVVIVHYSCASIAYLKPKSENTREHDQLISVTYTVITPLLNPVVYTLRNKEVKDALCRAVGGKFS
The gist of the method: as §1

The target of a further assay is T5, OR10J3 (Homo sapiens) (UniProt Q5JRS4).
T5 sequence (whole entry): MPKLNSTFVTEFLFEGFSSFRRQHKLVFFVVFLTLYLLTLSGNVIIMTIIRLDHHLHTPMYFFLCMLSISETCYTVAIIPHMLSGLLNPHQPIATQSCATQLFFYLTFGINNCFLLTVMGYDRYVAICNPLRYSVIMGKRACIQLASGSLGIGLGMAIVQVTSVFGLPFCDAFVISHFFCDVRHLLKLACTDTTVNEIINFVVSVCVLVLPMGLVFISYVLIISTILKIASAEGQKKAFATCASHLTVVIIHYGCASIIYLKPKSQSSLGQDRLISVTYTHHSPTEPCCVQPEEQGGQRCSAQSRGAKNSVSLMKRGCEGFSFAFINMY
The procedure, abridged: as §1

In another assay the target is T6, OR10J5 (Homo sapiens) (UniProt Q8NHC4).
T6 sequence (whole entry): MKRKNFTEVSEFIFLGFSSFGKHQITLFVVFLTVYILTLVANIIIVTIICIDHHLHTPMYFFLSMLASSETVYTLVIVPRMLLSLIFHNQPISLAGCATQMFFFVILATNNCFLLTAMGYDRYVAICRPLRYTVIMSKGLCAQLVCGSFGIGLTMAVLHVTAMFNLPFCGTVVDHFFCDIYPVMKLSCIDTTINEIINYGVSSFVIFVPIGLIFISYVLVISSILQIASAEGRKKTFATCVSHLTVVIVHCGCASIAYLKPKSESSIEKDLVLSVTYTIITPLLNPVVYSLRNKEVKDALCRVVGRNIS
The gist of the method: as §1

The target in the next assay is T7, OR10K1 (Homo sapiens) (UniProt Q8NGX5).
T7 sequence (whole entry): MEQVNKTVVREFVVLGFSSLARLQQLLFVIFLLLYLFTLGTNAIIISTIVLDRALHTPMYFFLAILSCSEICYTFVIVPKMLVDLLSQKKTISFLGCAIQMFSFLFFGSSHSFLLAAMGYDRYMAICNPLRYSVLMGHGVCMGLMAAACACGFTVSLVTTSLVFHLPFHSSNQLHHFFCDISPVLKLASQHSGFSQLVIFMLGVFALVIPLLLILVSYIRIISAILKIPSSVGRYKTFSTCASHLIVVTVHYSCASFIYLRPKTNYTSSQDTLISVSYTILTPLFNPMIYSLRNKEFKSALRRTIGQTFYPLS
The procedure, abridged: as §1

In the next assay the target is T8, OR10K2 (Homo sapiens) (UniProt Q6IF99).
T8 sequence (whole entry): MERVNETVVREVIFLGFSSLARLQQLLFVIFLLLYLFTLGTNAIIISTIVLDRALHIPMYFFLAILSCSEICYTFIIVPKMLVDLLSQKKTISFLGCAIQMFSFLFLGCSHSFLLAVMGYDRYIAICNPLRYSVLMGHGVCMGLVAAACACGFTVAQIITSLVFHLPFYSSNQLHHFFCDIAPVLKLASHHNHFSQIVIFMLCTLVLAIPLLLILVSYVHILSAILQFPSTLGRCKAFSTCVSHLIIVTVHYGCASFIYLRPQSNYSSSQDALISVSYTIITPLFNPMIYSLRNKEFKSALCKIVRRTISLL
The procedure, abridged:
as §1

The next assay addresses T9, OR10P1 (Homo sapiens) (UniProt Q8NGE3).
T9 sequence (whole entry): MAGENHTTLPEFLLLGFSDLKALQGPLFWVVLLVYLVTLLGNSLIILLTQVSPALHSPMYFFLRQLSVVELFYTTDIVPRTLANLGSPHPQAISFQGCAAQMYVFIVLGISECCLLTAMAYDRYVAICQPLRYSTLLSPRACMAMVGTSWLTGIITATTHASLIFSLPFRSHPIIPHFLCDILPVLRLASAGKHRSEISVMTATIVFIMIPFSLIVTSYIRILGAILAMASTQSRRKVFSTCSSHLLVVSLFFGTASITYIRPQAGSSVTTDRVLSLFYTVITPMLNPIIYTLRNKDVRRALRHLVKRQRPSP
The procedure, abridged: as §1

Another assay deals with T10, OR10Q1 (Homo sapiens) (UniProt Q8NGQ4).
T10 sequence (whole entry): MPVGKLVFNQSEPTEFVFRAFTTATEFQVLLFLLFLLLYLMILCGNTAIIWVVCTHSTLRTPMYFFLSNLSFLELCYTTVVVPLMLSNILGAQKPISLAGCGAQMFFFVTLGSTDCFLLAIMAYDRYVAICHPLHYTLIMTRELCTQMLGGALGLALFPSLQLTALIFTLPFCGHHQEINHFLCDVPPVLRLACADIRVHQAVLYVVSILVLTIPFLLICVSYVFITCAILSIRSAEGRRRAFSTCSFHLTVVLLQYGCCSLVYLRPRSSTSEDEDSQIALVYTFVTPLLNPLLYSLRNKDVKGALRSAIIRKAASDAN
The gist of the method:
as §1

For `CCCCC(S)C(C)CO` (stereo not given), the “odorant receptor agonist call” value in the assay with OR10H3 (Homo sapiens), with OR10H4 (Homo sapiens), with OR10H5 (Homo sapiens), in the assay with OR10J1 (Homo sapiens), in the assay with OR10J3 (Homo sapiens) and in the assay with OR10K1 (Homo sapiens) was “inactive” each time. For the same molecule, the “odorant receptor agonist call” value with OR10K2 (Homo sapiens), in the assay with OR10P1 (Homo sapiens) and in the assay with OR10Q1 (Homo sapiens) was “inactive” each time. In addition, the “odorant receptor agonist call” value in the assay with OR10J5 (Homo sapiens) is “active”.
